Results taken from ChEMBL document CHEMBL4428079, “Modulation of Backbone Flexibility for Effective Dissociation of Antibacterial and Hemolytic Activity in Cyclic Peptides” (ACS Med Chem Lett, 2016).
Values after ≈ are worked out from the molar mass of the structure shown. Active and inactive are the calls of the source. The calls are words filed in the database; no cut-off is given here. Bridge positions count the residues as written; N and C are the ends. Square brackets hold non-standard residues; d marks the D form. Peptide text beside a SMILES is read from it. Bip = N[C@@H](Cc1ccc(-c2ccccc2)cc1)C(=O)O; 2Nal = N[C@@H](Cc1ccc2ccccc2c1)C(=O)O; Dab = NCC[C@H](N)C(=O)O; AEEA = NCCOCCOCC(=O)O; Aoc = NCCCCCCCC(=O)O; Ahx = NCCCCCC(=O)O; AEA = NCCOCC(=O)O; GABA = NCCCC(=O)O

Assays:
Staphylococcus aureus [1] = test: Antimicrobial activity against methicillin-resistant Staphylococcus aureus ATCC 33591 after 18 hrs by tube microdilution method; format: functional; details: ATCC 33591, 18 h
Lipid bilayer [2] = test: Membrane permeabilization in DOPC/POPG large unilamellar vesicles in 3:1 ratio assessed as sulforhodamine B release at 16 to 64 uM by fluorescence assay
Summary of the method: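 Sulforhodamine B was entrapped at self-quenching concentration in LUVs of DOPC/POPG at 3:1. PE lipids were excluded, and palmitoyl replaced one oleyl chain for vesicle stability. Peptide was added at 16, 32 or 64 μM, and marker release was followed over time as fluorescence recovery on dye release and dilution.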

Escherichia coli = test: Antimicrobial activity against Escherichia coli ATCC 25922 after 18 hrs by tube microdilution method; format: functional; details: ATCC 25922, 18 h
Lipid bilayer [3] = test: Binding affinity to DOPE/DOPG large unilamellar vesicles in 3:1 ratio assessed as exciton split measured at 225 nanometer in NaHCO3 buffer
Enterococcus faecium = test: Antimicrobial activity against vancomycin-resistant Enterococcus faecium ATCC 700221 after 18 hrs by tube microdilution method; format: functional; details: ATCC 700221, 18 h
Erythrocyte = test: Hemolytic activity in human RBC after 1 hr by microplate reader method; format: ADME, cell-based
Pseudomonas aeruginosa = test: Antimicrobial activity against Pseudomonas aeruginosa ATCC 27853 after 18 hrs by tube microdilution method; format: functional; details: ATCC 27853, 18 h
Klebsiella pneumoniae = test: Antimicrobial activity against multiple drug resistant-Klebsiella pneumoniae ATCC 700603 after 18 hrs by tube microdilution method; format: functional; details: Klebsiella pneumoniae, 700603, 18 h
Acinetobacter baumannii = test: Antimicrobial activity against multiple drug resistant-Acinetobacter baumannii ATCC BAA-1605 after 18 hrs by tube microdilution method; format: functional; details: ATCC BAA-1605, 18 h
Staphylococcus aureus [4] = test: Bactericidal activity against Staphylococcus aureus ATCC 29213 assessed as reduction in bacterial burden at 32 uM measured up to 3.5 hrs by time kill kinetic study; format: functional
Summary of the method: (§1)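 Time-course kill assay against S. aureus ATCC 29213 with peptide at 32 μM. Viable cell count was followed over time as colony counts, with a final sampling at 24 h.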

Staphylococcus aureus [5] = test: Bactericidal activity against Staphylococcus aureus ATCC 29213 assessed as reduction in bacterial burden at 32 uM after 24 hrs by time kill kinetic study; format: functional, organism-based; summary of the method: as §1
Staphylococcus aureus [6] = test: Bactericidal activity against Staphylococcus aureus ATCC 29213 assessed as reduction in bacterial burden at 32 uM measured up to 30 mins by time kill kinetic study; format: functional; summary of the method: as §1

Row | Structure (SMILES) | MIC (Staphylococcus aureus [1]) [µM] | Activity (Lipid bilayer [2]) | MIC (Escherichia coli) [µM] | Activity (Lipid bilayer [3]) | MIC (Enterococcus faecium) [µM] | EC50 (Erythrocyte) [µM] | MIC (Pseudomonas aeruginosa) [µM] | MIC (Klebsiella pneumoniae) [µM] | MIC (Acinetobacter baumannii) [µM] | LCK (Staphylococcus aureus [4]) | Activity (Staphylococcus aureus [5]) | LCK (Staphylococcus aureus [6])
1 | NCCCC[C@@H]1NC(=O)[C@H](Cc2ccc3ccccc3c2)NC(=O)COCCOCCNC(=O)[C@H](Cc2ccc(-c3ccccc3)cc2)NC(=O)[C@H](CCCCN)NC(=O)[C@H](CCCCN)NC(=O)[C@H](Cc2ccc3ccccc3c2)NC(=O)[C@H](CCCCN)NC(=O)[C@H](CC(N)=O)NC1=O (cyclo(K[2Nal]KK[Bip][AEEA][2Nal]KN)) | 16 (≈ 22.2 µg/mL) | Active | 64 (≈ 88.9 µg/mL) | inactive | 2 (≈ 2.78 µg/mL) | > 300 | 32 (≈ 44.5 µg/mL) | 64 (≈ 88.9 µg/mL) | 16 (≈ 22.2 µg/mL) | – | – | –
2 | NCCCC[C@@H]1NC(=O)[C@H](CCCCN)NC(=O)[C@H](Cc2ccc3ccccc3c2)NC(=O)[C@H](CCCCN)NC(=O)[C@H](CC(N)=O)NC(=O)[C@H](CCCCN)NC(=O)[C@H](Cc2ccc3ccccc3c2)NC(=O)[C@@H](N)CCCCNC(=O)[C@H](Cc2ccc(-c3ccccc3)cc2)NC1=O (H-K[2Nal]KNK[2Nal]KK[Bip]; lactam 1-C) | 16 (≈ 22 µg/mL) | – | 32 (≈ 43.9 µg/mL) | Active | 2 (≈ 2.75 µg/mL) | > 300 | 16 (≈ 22 µg/mL) | 64 (≈ 87.9 µg/mL) | > 64 | – | – | –
3 | NCCCC[C@@H]1NC(=O)[C@H](CCCCN)NC(=O)[C@H](Cc2ccc3ccccc3c2)NC(=O)[C@H](CCCCN)NC(=O)[C@H](CC(N)=O)NC(=O)[C@H](CCCCN)NC(=O)[C@H](Cc2ccc3ccccc3c2)NC(=O)[C@@H](N)CCNC(=O)[C@H](Cc2ccc(-c3ccccc3)cc2)NC1=O (H-[Dab][2Nal]KNK[2Nal]KK[Bip]; lactam 1-C) | 16 (≈ 21.5 µg/mL) | – | 64 (≈ 86.1 µg/mL) | Active | 2 (≈ 2.69 µg/mL) | > 300 | 32 (≈ 43 µg/mL) | 64 (≈ 86.1 µg/mL) | > 64 | 3 | Active | –
4 | NCCCC[C@@H]1NC(=O)[C@H](Cc2ccc3ccccc3c2)NC(=O)CNC(=O)[C@H](Cc2ccc(-c3ccccc3)cc2)NC(=O)[C@H](CCCCN)NC(=O)[C@H](CCCCN)NC(=O)[C@H](Cc2ccc3ccccc3c2)NC(=O)[C@H](CCCCN)NC(=O)[C@H](CC(N)=O)NC1=O (cyclo([2Nal]KK[Bip]G[2Nal]KNK)) | 8 (≈ 10.4 µg/mL) | Active | 32 (≈ 41.7 µg/mL) | Active | 4 (≈ 5.21 µg/mL) | 45 | 32 (≈ 41.7 µg/mL) | 32 (≈ 41.7 µg/mL) | 32 (≈ 41.7 µg/mL) | – | Active | –
5 | NCCCC[C@@H]1NC(=O)[C@H](Cc2ccc3ccccc3c2)NC(=O)CCCCCCCCCNC(=O)[C@H](Cc2ccc(-c3ccccc3)cc2)NC(=O)[C@H](CCCCN)NC(=O)[C@H](CCCCN)NC(=O)[C@H](Cc2ccc3ccccc3c2)NC(=O)[C@H](CCCCN)NC(=O)[C@H](CC(N)=O)NC1=O | – | – | – | Active | – | – | – | – | – | – | – | –
6 | NCCCC[C@@H]1NC(=O)[C@H](Cc2ccc3ccccc3c2)NC(=O)CCCCCNC(=O)[C@H](Cc2ccc(-c3ccccc3)cc2)NC(=O)[C@H](CCCCN)NC(=O)[C@H](CCCCN)NC(=O)[C@H](Cc2ccc3ccccc3c2)NC(=O)[C@H](CCCCN)NC(=O)[C@H](CC(N)=O)NC1=O (cyclo([2Nal]KK[Bip][Ahx][2Nal]KNK)) | 8 (≈ 10.9 µg/mL) | – | 16 (≈ 21.7 µg/mL) | Active | 2 (≈ 2.72 µg/mL) | 18 | 16 (≈ 21.7 µg/mL) | 8 (≈ 10.9 µg/mL) | 8 (≈ 10.9 µg/mL) | – | – | –
7 | NCCCC[C@@H]1NC(=O)[C@H](Cc2ccc3ccccc3c2)NC(=O)CCCCCCCNC(=O)[C@H](Cc2ccc(-c3ccccc3)cc2)NC(=O)[C@H](CCCCN)NC(=O)[C@H](CCCCN)NC(=O)[C@H](Cc2ccc3ccccc3c2)NC(=O)[C@H](CCCCN)NC(=O)[C@H](CC(N)=O)NC1=O (cyclo([2Nal]KK[Bip][Aoc][2Nal]KNK)) | 4 (≈ 5.54 µg/mL) | Active | 16 (≈ 22.2 µg/mL) | Active | 2 (≈ 2.77 µg/mL) | 12 | 16 (≈ 22.2 µg/mL) | 16 (≈ 22.2 µg/mL) | 16 (≈ 22.2 µg/mL) | – | – | –
8 | NCCCC[C@@H]1NC(=O)[C@H](Cc2ccc3ccccc3c2)NC(=O)CCCNC(=O)[C@H](Cc2ccc(-c3ccccc3)cc2)NC(=O)[C@H](CCCCN)NC(=O)[C@H](CCCCN)NC(=O)[C@H](Cc2ccc3ccccc3c2)NC(=O)[C@H](CCCCN)NC(=O)[C@H](CC(N)=O)NC1=O (cyclo([2Nal]KK[Bip][GABA][2Nal]KNK)) | 16 (≈ 21.3 µg/mL) | – | 32 (≈ 42.5 µg/mL) | Active | 4 (≈ 5.32 µg/mL) | 155 | 32 (≈ 42.5 µg/mL) | 32 (≈ 42.5 µg/mL) | 32 (≈ 42.5 µg/mL) | – | Active | 3
9 | NCCCC[C@@H]1NC(=O)[C@H](CCCCN)NC(=O)[C@H](Cc2ccc3ccccc3c2)NC(=O)[C@H](CCCCN)NC(=O)[C@@H](CC(N)=O)NC(=O)[C@H](CCCCN)NC(=O)[C@H](Cc2ccc3ccccc3c2)NC(=O)CCCCCCCCCNC(=O)[C@H](Cc2ccc(-c3ccccc3)cc2)NC1=O | 16 (≈ 22.6 µg/mL) | – | 16 (≈ 22.6 µg/mL) | – | 8 (≈ 11.3 µg/mL) | 5 | > 64 | > 64 | 16 (≈ 22.6 µg/mL) | – | – | –
10 | NCCCC[C@@H]1NC(=O)[C@H](Cc2ccc3ccccc3c2)NC(=O)COCCNC(=O)[C@H](Cc2ccc(-c3ccccc3)cc2)NC(=O)[C@H](CCCCN)NC(=O)[C@H](CCCCN)NC(=O)[C@H](Cc2ccc3ccccc3c2)NC(=O)[C@H](CCCCN)NC(=O)[C@H](CC(N)=O)NC1=O (cyclo([2Nal]KK[Bip][AEA][2Nal]KNK)) | 16 (≈ 21.5 µg/mL) | – | 32 (≈ 43.1 µg/mL) | Active | 4 (≈ 5.38 µg/mL) | > 300 | 32 (≈ 43.1 µg/mL) | 64 (≈ 86.1 µg/mL) | 32 (≈ 43.1 µg/mL) | – | – | –
